Test results reported in ChEMBL document CHEMBL2331121, “Design, synthesis, and pharmacological characterization of N- and O-substituted 5,6,7,8-tetrahydro-4H-isoxazolo[4,5-d]azepin-3-ol analogues: novel 5-HT(2A)/5-HT(2C) receptor agonists with pro-cognitive properties” (J Med Chem, 2013).
Activity calls are given as the source filed them. The rule behind the calls is not given here.

Legend:
[1] = molecular target: T1, 5-hydroxytryptamine receptor 2C (Homo sapiens) (UniProt P28335); experiment: Agonist activity at human 5HT2C receptor expressed in HEK293 cells assessed as induction of intracellular calcium release at 1 mM measured for 90 secs by fluorescence assay; format: functional, cell-based
T1 sequence (whole entry): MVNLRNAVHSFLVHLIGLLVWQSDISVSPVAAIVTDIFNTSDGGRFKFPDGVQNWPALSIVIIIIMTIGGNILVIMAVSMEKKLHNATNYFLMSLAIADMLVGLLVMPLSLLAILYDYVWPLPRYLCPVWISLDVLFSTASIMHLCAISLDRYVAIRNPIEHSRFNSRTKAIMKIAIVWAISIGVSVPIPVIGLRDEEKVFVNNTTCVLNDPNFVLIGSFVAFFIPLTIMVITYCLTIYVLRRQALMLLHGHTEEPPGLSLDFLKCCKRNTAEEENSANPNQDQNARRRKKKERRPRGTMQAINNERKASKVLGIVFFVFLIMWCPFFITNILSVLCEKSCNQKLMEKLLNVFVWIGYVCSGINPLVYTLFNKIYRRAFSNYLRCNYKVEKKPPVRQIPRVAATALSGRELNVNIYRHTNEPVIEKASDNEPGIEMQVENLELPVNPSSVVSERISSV
Outline: (§1)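 Stable polyclonal h5-HT2A or h5-HT2C HEK293 cells plated on poly-D-lysine wells, loaded next day with Fluo-4/AM for 1 h at 37 °C. Buffer was HBSS with 20 mM HEPES, 1 mM CaCl₂, 1 mM MgCl₂, 2.5 mM probenecid, pH 7.4. Fluorescence read at 485/525 nm before and up to 90 s after agonist addition. Responses normalised to 5-HT on the same plate. Duplicate, 4−10 experiments.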

[2] = molecular target: T2, 5-hydroxytryptamine receptor 2A (Homo sapiens, UniProt P28223); experiment: Antagonist activity at human 5HT2A receptor expressed in HEK293 cells assessed as inhibition of 5HT-induced intracellular calcium release at 1 mM measured for 90 secs by fluorescence assay; format: functional, cell-based
Outline: (§2)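 Fluo-4/Ca²⁺ read-out in stable h5-HT2A or h5-HT2C HEK293 cells (HBSS/HEPES/probenecid buffer, pH 7.4). Antagonist was added after the dye-loading wash, then cells were challenged with an EC₇₅−EC₈₅ concentration of 5-HT. Emission at 525 nm was monitored up to 90 s after agonist addition. Duplicate, repeated in independent experiments.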

[3] = molecular target: T3, 5-hydroxytryptamine receptor 2C (Homo sapiens, UniProt P28335); experiment: Agonist activity at human 5HT2C receptor expressed in HEK293 cells assessed as induction of intracellular calcium release measured for 90 secs by fluorescence assay; format: functional, cell-based
T3 sequence (P28335 whole entry): T1 sequence (whole entry)

[4] = molecular target: T2, 5-hydroxytryptamine receptor 2A; experiment: Agonist activity at human 5HT2A receptor expressed in HEK293 cells assessed as induction of intracellular calcium release at 1 mM measured for 90 secs by fluorescence assay; format: functional, cell-based; outline: as §1
[5] = molecular target: T1, 5-hydroxytryptamine receptor 2C (Homo sapiens); experiment: Antagonist activity at human 5HT2C receptor expressed in HEK293 cells assessed as inhibition of 5HT-induced intracellular calcium release at 1 mM measured for 90 secs by fluorescence assay; format: functional, cell-based; outline: as §2
[6] = molecular target: T2, 5-hydroxytryptamine receptor 2A; experiment: Agonist activity at human 5HT2A receptor expressed in HEK293 cells assessed as induction of intracellular calcium release measured for 90 secs by fluorescence assay; format: functional, cell-based
[7] = molecular target: T4, 5-hydroxytryptamine receptor 2C (Rattus norvegicus) (UniProt P08909); experiment: Displacement of [125I]-N-(p-I-Bn)-THAZ from 5HT2C in rat cerebral cortex membrane at 300 uM after 1 hr by scintillation counting analysis; format: cell membranes
T4 sequence (whole entry): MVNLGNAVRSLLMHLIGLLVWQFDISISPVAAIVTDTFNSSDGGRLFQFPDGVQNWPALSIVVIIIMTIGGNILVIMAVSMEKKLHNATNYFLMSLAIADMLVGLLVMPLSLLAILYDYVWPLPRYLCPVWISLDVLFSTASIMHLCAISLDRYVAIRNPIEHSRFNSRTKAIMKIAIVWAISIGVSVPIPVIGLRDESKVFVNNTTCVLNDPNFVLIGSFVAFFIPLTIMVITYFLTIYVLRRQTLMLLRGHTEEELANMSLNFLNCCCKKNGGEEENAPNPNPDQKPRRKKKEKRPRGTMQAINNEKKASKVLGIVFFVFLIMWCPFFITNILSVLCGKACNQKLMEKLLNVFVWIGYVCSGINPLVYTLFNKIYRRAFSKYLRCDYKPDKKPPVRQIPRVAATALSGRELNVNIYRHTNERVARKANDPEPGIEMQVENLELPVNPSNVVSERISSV

[8] = molecular target: T4, 5-hydroxytryptamine receptor 2C (Rattus norvegicus); experiment: Displacement of [125I]-N-(p-I-Bn)-THAZ from 5HT2C in rat cerebral cortex membrane up to 50 uM after 1 hr by scintillation counting analysis; format: cell membranes
[9] = molecular target: T4, 5-hydroxytryptamine receptor 2C (Rattus norvegicus); experiment: Displacement of [125I]-N-(p-I-Bn)-THAZ from 5HT2C receptor in rat hippocampal membrane after 1 hr by scintillation counting analysis; format: cell membranes; details: Hippocampus
[10] = molecular target: T4, 5-hydroxytryptamine receptor 2C (Rattus norvegicus); experiment: Displacement of [125I]-N-(p-I-Bn)-THAZ from 5HT2C receptor in rat midbrain membrane after 1 hr by scintillation counting analysis; format: cell membranes
[11] = molecular target: T4, 5-hydroxytryptamine receptor 2C (Rattus norvegicus); experiment: Displacement of [125I]-N-(p-I-Bn)-THAZ from 5HT2C receptor in rat cerebellum membrane after 1 hr by scintillation counting analysis; format: cell membranes
[12] = molecular target: T2, 5-hydroxytryptamine receptor 2A; experiment: Agonist activity at human 5HT2A receptor expressed in HEK293 cells assessed as induction of intracellular calcium release by fluorescence assay relative to 5HT; format: functional, cell-based
Outline: (§3)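 Stable polyclonal 5-HT2A or 5-HT2C HEK293 cells seeded on poly-D-lysine plates (6 × 10⁴ cells/well). Next day loaded with Fluo-4/AM for 1 h at 37 °C in HBSS/20 mM HEPES/1 mM CaCl₂/1 mM MgCl₂/2.5 mM probenecid, pH 7.4. Fluorescence (485 ex/525 em) recorded before and up to 90 s after agonist. Response relative to 5-HT on the same plate. Duplicate, at least three times.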

[13] = molecular target: T1, 5-hydroxytryptamine receptor 2C (Homo sapiens); experiment: Agonist activity at human 5HT2C receptor expressed in HEK293 cells assessed as induction of intracellular calcium release by fluorescence assay relative to 5HT; format: functional, cell-based; outline: as §3
[14] = molecular target: T3, 5-hydroxytryptamine receptor 2C; experiment: Agonist activity at human 5HT2C receptor expressed in HEK293 cells assessed as accumulation of IP1 incubated for 1 hr at 37 degC followed by 15 mins at RT by TR-FRET assay; format: functional, cell-based
[15] = molecular target: T2, 5-hydroxytryptamine receptor 2A; experiment: Agonist activity at human 5HT2A receptor expressed in HEK293 cells assessed as accumulation of IP1 incubated for 1 hr at 37 degC followed by 15 mins at RT by TR-FRET assay relative to 5HT; format: functional, cell-based
Outline: (§4)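 Polyclonal HEK293 lines stably expressing human 5-HT2A (variant 1) or 5-HT2C (INI isoform), detached and suspended at 1 × 10⁷ cells/mL in HBSS with 20 mM HEPES, 1 mM CaCl₂, 1 mM MgCl₂, pH 7.4. Ligands in buffer with 40 mM LiCl. Incubated 1 h at 37 °C, then 15 min RT. IP1 read by HTRF 665/615 ratio. Triplicate, at least four times.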

[16] = molecular target: T2, 5-hydroxytryptamine receptor 2A; experiment: biochemical; format: cell-based, tsA201
[17] = molecular target: T3, 5-hydroxytryptamine receptor 2C; experiment: Displacement of [3H]mesulergine from human 5HT2C receptor expressed in tsA201 cell membranes after 1 hr by scintillation counting analysis
[18] = molecular target: T2, 5-hydroxytryptamine receptor 2A; experiment: Agonist activity at human 5HT2A receptor expressed in HEK293 cells assessed as accumulation of IP1 incubated for 1 hr at 37 degC followed by 15 mins at RT by TR-FRET assay; format: functional, cell-based
[19] = molecular target: T1, 5-hydroxytryptamine receptor 2C (Homo sapiens); experiment: Agonist activity at human 5HT2C receptor expressed in HEK293 cells assessed as accumulation of IP1 incubated for 1 hr at 37 degC followed by 15 mins at RT by TR-FRET assay relative to 5HT; format: functional, cell-based; outline: as §4

T2 sequence (P28223 whole entry): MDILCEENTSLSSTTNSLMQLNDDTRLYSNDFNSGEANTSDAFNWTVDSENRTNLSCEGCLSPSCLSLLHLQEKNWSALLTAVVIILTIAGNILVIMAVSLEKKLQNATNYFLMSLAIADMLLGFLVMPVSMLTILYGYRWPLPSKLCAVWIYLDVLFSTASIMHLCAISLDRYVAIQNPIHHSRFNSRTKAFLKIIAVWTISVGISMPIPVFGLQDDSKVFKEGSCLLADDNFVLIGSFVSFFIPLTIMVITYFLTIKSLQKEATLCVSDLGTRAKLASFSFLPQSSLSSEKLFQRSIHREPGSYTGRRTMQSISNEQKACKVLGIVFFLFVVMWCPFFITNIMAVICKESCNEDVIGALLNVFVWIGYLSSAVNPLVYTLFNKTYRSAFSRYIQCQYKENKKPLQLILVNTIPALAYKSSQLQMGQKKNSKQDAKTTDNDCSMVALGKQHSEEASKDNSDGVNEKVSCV

SMILES	Activity [1]	Activity [2]	EC50 ([3]; hek293, read-out: EC50) [µM]	EC50 ([3]; read-out: pEC50 (converted)) [µM]	Activity [4]	Activity [5]	EC50 ([6]; hek293, read-out: EC50) [µM]	EC50 ([6]; read-out: pEC50 (converted)) [µM]	further results
CCn1oc2c(c1=O)CCNC2	inactive	inactive	> 1000	> 1000	inactive	inactive	> 1000	> 1000	
Cn1oc2c(c1=O)CNCC2	inactive	inactive	> 1000	> 1000	inactive	inactive	> 1000	> 1000	
NC[C@H](O)c1ccc(O)c(O)c1									Activity [7]: inactive
NCCc1c[nH]c2ccc(O)cc12									Activity [8]: inactive; Activity [9]: inactive; Activity [10]: inactive; Activity [11]: inactive
C[C@H](N)Cn1ccc2cc(F)c(Cl)cc21									EC50 ([3]; read-out: EC50): 0.0047 µM; Emax [12]: 117%; Emax [13]: 111%; EC50 ([6]; read-out: EC50): 0.027 µM
O=c1c2c(on1Cc1ccccc1)CCCNC2	inactive	inactive	> 1000	> 1000	inactive	inactive	> 1000	> 1000	
CCOc1noc2c1CCNC2	inactive	inactive	> 1000	> 1000	inactive	inactive	> 1000	> 1000	
Clc1cccc(COc2cncc(N3CCNCC3)n2)c1									EC50 [14]: 0.0081 µM; Emax [15]: 90%; EC50 ([3]; read-out: EC50): 0.0019 µM; Ki ([16]; read-out: Ki): 0.081 µM; Emax [12]: 88%; Emax [13]: 103%; Ki [17]: 0.0093 µM; EC50 [18]: 0.14 µM; Emax [19]: 109%; EC50 ([6]; read-out: EC50): 0.076 µM
CCOc1noc2c1CCNCC2									EC50 ([3]; read-out: EC50): 3 µM; Ki ([16]; read-out: Ki): 100 µM; Emax [12]: 42%; Emax [13]: 67%; Ki [17]: 100 µM; EC50 ([6]; read-out: EC50): 7.9 µM
NCCCC(=O)O									Activity [7]: inactive
O=c1c2c(on1Cc1cccc(I)c1)CCNCC2									Ki [17]: 4.8 µM
Cn1c2c(c3ccccc31)CCNCC2 [PNU-22394]									EC50 [14]: 0.12 µM; Emax [15]: 98%; EC50 ([3]; read-out: EC50): 0.0077 µM; Emax [12]: 102%; Emax [13]: 101%; EC50 [18]: 0.21 µM; Emax [19]: 97%; EC50 ([6]; read-out: EC50): 0.023 µM
NCCc1ccc(O)c(O)c1									Activity [7]: inactive
Oc1noc2c1CCNCC2	inactive	inactive	> 1000	> 1000	inactive	inactive	> 1000	> 1000	Ki ([16]; read-out: Ki): > 300 µM; Ki ([16]; read-out: pKi (converted)): > 316 µM; Ki [17]: > 300 µM
